High-throughput results (PubChem BioAssay)
The list is not random: actives were taken first. Their share in the collection is about 4.6%.
NF-kB expr up – NF-kB expression increase, human neuronal cells; NF-kB reporter expression; hits give high values; fold change at 12.5 µM; 190,000 compounds, 1.6% hits; in the data active = fold change above about 3.3
STAT1 activator – STAT1 signaling activation. activation (% of control), % at 5.5 µM. AID 932. NIH 3T3 STAT1-luciferase reporter, IFN-gamma, luminescence; 100% = IFN-gamma alone, no compound. 200,000 compounds, 2.6% hits;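 active = activation above the screen-wide mean activation plus 3 SD, cut at about 130% in these data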;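 also: raw ratio to IFN-gamma control signal so 100% means no change and 0% no light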
Mdm2 ligase inh – Mdm2 E3 ligase (human) inhibition | AID 1230 | signal enhancement, % at 5 µM | cell-based MDM2 ubiquitination luciferase reporter, 2 h; 0 = plate control, 100 = twice control, blank-subtracted | Q00987 | 210,000 compounds, 0.11% hits;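 active = signal enhancement of 30% or more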;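 also: luminescence tracks abundance of the self-degrading MDM2-luciferase fusion protein; higher signal means inhibition of MDM2 E3 ligase activity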
Target sequence (Q00987 whole entry, looked up, the tested form may be a part): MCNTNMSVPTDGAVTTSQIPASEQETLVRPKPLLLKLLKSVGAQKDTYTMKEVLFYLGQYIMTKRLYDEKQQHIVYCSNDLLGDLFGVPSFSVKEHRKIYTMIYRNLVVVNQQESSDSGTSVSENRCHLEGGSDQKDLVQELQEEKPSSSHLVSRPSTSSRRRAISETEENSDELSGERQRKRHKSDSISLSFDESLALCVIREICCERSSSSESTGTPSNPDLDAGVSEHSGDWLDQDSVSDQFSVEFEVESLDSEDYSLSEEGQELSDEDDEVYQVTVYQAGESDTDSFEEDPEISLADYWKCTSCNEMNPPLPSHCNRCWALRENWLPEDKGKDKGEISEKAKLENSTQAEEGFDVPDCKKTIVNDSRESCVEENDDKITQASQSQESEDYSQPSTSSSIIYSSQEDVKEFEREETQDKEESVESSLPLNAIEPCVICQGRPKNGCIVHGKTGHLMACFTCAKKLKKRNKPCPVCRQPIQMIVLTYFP
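Assay system: stable mammalian line carrying autodegrading MDM2–luciferase fusion reporter; Input: 2000 cells in each well; Compound dosing: single-point 5 µM; Schedule: 2 h compound exposure at 37 °C; Signal: SteadyLite luciferase luminescence after 15 min room-temperature reagent incubation; Evaluation: % luminescence enhancement versus blank-corrected plate control mean; Benchmarks: plate controls and plate blanks.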
Wee1 stabilizer – human Wee1 degradation inhibition, primary screen. P30291. HeLa Luc-Wee1K328M stability, luciferase luminescence; 100% = proteasome inhibitor MG132 effect. reporter increase, % at 5 µM. 220,000 compounds, 1.2% hits. AID 1321;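 active = activation above the mean of all tested compounds plus 3 SD, set per screening run, cut at about 8.8% in these data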;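 also: cells exposed to compound for 20 h before luminescence read; 0% = DMSO alone and 100% = MG132 at 30 µM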
APP 5'UTR act – APP 5'UTR luciferase reporter activation; SH-SY5Y APP 5'UTR luciferase reporter, luminescence; zero percent = DMSO vehicle wells; activation, % at 2 µM; AID 1276; 190,000 compounds, 1% hits;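 active = activation above a set limit, based on mean plus 3 SD of controls, cut at about 140% in these data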
p97 inhibitor – blocks human p97 ATPase activity. AID 1481. P55072. inhibition, % at 8 µM. recombinant p97 ATPase, Kinase-Glo ATP luminescence, 3 h. 220,000 compounds, 0.42% hits; in the data active = inhibition above about 15%;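 also: 0% = DMSO vehicle and 100% = wells lacking enzyme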
Numbers without * were called inactive; . = no result shown.

SMILES	NF-kB expr up	STAT1 activator	Mdm2 ligase inh	Wee1 stabilizer	APP 5'UTR act	p97 inhibitor
O=c1[nH]c(CSc2nc3ccccc3s2)nc2ccccc12	.	.	.	9.0*	.	2
CC(=O)Nc1ccc(NC(=O)CSc2ccccn2)cc1	1.3	85	-2	3	7	-4
O=C(c1ccc(COc2ccccc2Cl)o1)N1N=C(C(F)F)CC1(O)C(F)F (stereo not drawn)	1.1	95	5	11*	-7	-3
CC(=O)c1cccc(NC(=S)NC(=O)c2ccc(C)cc2)c1	3.5*	138*	-17	0	88	4
Cc1ccc(Oc2ncccc2C(=O)NC2CCSC2=O)cc1 (stereo not drawn)	1.1	103	-21	0	6	5
Oc1ccc(/C=C/c2ccc3ccccc3n2)cc1	2.6	33	-58	-5	55	-10
COc1ccc(NC(=O)C/C(C)=N/NC(=O)C(=O)NC(C)C)c(OC)c1	1.3	102	-6	9.7*	-11	2
CCOc1cccc(/C=C/c2cc(C(=O)O)c3ccccc3n2)c1OC	.	.	-48	-1	.	1
Cc1cc(/C=C(/C#N)C(=O)Nc2ccccc2)c(C)n1-c1cccnc1	2	150*	3	4	97	-1
O=C(Nc1ccc(C(F)(F)F)cc1)c1ccccc1Br	2.3	129*	-9	5	30	4
CCn1c2ccccc2c2cc(Nc3cc(C)nc4ncnn34)ccc21	4.4*	103	-11	-1	-96	1
C=CCN=Cc1c(C)[nH]n(-c2ccccc2)c1=O	11*	127	-23	1	49	3
Cc1cc(NC(=O)/C=C/c2ccccc2)no1	3.2	130*	-48	2	73	-4
c1ccc(OCc2nc(-c3ccncc3)no2)cc1	1.2	123	-4	3	24	1
COc1cc(C(Nc2ccccn2)c2ccc3ccc(C)nc3c2O)cc(OC)c1O (stereo not drawn)	6*	94	-8	-2	-18	3
Brc1ccccc1-c1nc(-c2ccccc2)no1	9.5*	147*	-53	0	180*	2
O=C(Nc1ccccc1)c1ccc(CSc2ccccn2)cc1	3.3	133*	-25	2	197*	-6
COC(=O)C(C)N1C(=O)S/C(=C/c2cc(C)n(C(C)C)c2C)C1=O (stereo not drawn)	2.3	138*	-7	9.4*	112	-2
Brc1ccccc1-c1nnc(COc2cccc3cccnc23)o1	1.1	101	-17	1	17	-1
O=C(O)CCCCCNc1ccc2nsnc2c1[N+](=O)[O-]	1.4	85	-26	-2	20	10
C/C(=C\C(=O)c1ccc(Cl)s1)N(C)C	0.96	109	-23	-2	1	1
CCOc1ccccc1-n1c(=S)sc2c(=O)n(-c3ccccc3)c(=S)[nH]c21	1.5	97	-40	-2	13	1
CC(c1ccccc1)N1C(=O)/C(=C/c2ccncc2)SC1=S (stereo not drawn)	.	.	-13	7	.	2
NC(=O)COC(=O)c1ccc(-c2ccc(O)cc2)cc1	.	.	0	9.8*	.	0
Cc1cc(NC(=O)NC(=O)c2cccc(OC(F)(F)C(F)F)c2)n[nH]1	1.7	132*	-26	2	55	0
SMILES	NF-kB expr up	STAT1 activator	Mdm2 ligase inh	Wee1 stabilizer	APP 5'UTR act	p97 inhibitor
c1ccc(-c2nnc3ccc(N4CCC5(CC4)OCCO5)nn23)cc1	3.6*	109	-7	2	10	4
COc1ccc(Cc2nnc(NC(=O)C(C)C)s2)cc1	.	.	-3	0	.	-4
CC(NC(=O)c1cccc(S(=O)(=O)N(C)C)c1)c1nc2ccccc2[nH]1 (stereo not drawn)	1	89	-11	7	-7	1
Cc1cc(NC(=O)C(C)C)ncc1NC(=O)Cc1ccccc1	0.97	108	-14	10*	13	2
Cc1cc(N)n2ncc(-c3ccc(Cl)cc3)c2n1	2.1	140*	-16	0	96	8
O=C(N/N=C/c1ccccn1)c1cccc(S(=O)(=O)N2CCCC2)c1	.	.	.	-2	.	3
CCOC(=O)c1ccc(NC(=O)C2C3CCC(C3)C2C(=O)O)cc1 (stereo not drawn)	1.2	93	4	-2	13	2
O=C(N/N=C/c1cccc(C(F)(F)F)c1)c1ccccc1O	1.6	92	-6	-1	-5	5
COc1ccc(-n2c(SCC(=O)Nc3cc(C(=O)O)ccc3C)nc3ccccc3c2=O)cc1Cl	.	.	-6	-1	.	-6
Cc1cc(Oc2ccc(=O)[nH]n2)nc(Cl)n1	.	.	3	2	.	0
CCc1n[n+](CC(=O)c2ccccc2)c(N)s1	1.1	45	-77	2	142*	-10
c1ccc(CCc2nc(-c3ccc(-n4cccc4)cc3)no2)cc1	1.3	95	-10	-1	-5	-9
O=S(=O)(Nc1ccc(S(=O)(=O)Nc2ccccc2)cc1)c1ccccc1	1.1	97	3	9.2*	5	1
COC(=O)N/N=C(\C)c1ccc(Br)cc1	1.5	112	-10	3	-16	0
Cc1cccc(C(=O)N2CCN(Cc3ccc4c(c3)OCO4)CC2)c1	1	112	-13	9.3*	-3	-2
CN1C2C=C3C(C#N)=C(N)C(C#N)(C#N)[C@@H](c4cccs4)C3C1CC2 (stereo partly drawn)	4.4*	103	-11	-1	-3	4
CC(=O)Oc1c(/C=C(\C#N)C(N)=O)[nH]c2ccccc12	1.3	94	-6	-1	7	3
O=C(Nc1cccc(Cl)c1)Nc1ccccc1C(=O)O	.	.	-53	0	.	7
O=C(O)c1cccc(-c2nnn(Cc3ccccc3)n2)c1	2.8	119	-34	5	60	1
Cc1ccc(C(=O)n2c(=S)nc3ccccn32)cc1	2.6	150*	-79	6	184*	4
CC(=NCc1cccc(Cl)c1)c1nc(-c2ccco2)oc1O	2.2	98	-16	9.4*	18	1
O=C(O)c1cccc(N/N=C/c2cccs2)c1	15*	46	-63	-4	-9	7
C/C(CCc1ccco1)=N/NC(=O)CCC(=O)Nc1ccc(Br)cc1	0.97	100	5	3	18	6
Cc1cc(C)n(NC(=S)NC2CCCCC2)c(=O)c1C#N	.	.	-9	4	.	8
N/C(=N\OC(=O)c1ccco1)c1cccc(Br)c1	3	127	-23	8	137*	-1
Cc1c(C(=O)N(C)C)sc2nc(-c3ccccn3)[nH]c(=O)c12	1.4	110	-15	0	2	9
